Results from different studies.
Lines come from different studies, so protocols differ.
Target: TRAF2 and NCK-interacting protein kinase (TNIK, Homo sapiens, UniProt Q9UKE5)

| SMILES | assay | setting | remaining binding |
| --- | --- | --- | --- |
| C[C@H]1CCN(c2nccc(-c3cnn4ncccc34)n2)C1 | binding | 1 µM | 100% |
| O=C(Nc1c[nH]nc1C(=O)NC1CCNCC1)c1cc(F)cc(F)c1 | binding, competition with immobilised ligand | 1 µM | 100% |
| Cc1cc(C)c(-n2ccn3nc(-c4cccnc4)cc23)cc1NC(=O)c1cc(C#N)cc(S(F)(F)(F)(F)F)c1 | cell-free assay, competition with immobilised ligand | 0.1 µM | 97.4% |
| C[C@@H](c1ccc(-n2cnc3c(N)ncnc32)cc1)N1CCc2nn(C)c(Cc3ccccc3)c2C1=O | binding, competition with immobilised ligand | 0.1 µM | 76% |
| CC1=C(C#N)C(c2ccc3c(c2)c(NC(=O)c2ccccc2C)nn3C)C(C#N)=C(C)N1 | cell-free assay, competition with immobilised ligand | 1 µM | 98% |
| c1cnn2ncc(-c3ccnc(N4CCC45COC5)n3)c2c1 | binding | 1 µM | 72% |
| CS(=O)(=O)N1CCCC(NC(=O)[C@H](CCC2CCCCC2)NC(=O)c2ccc(CNc3ncnc4c3nnn4-c3ccccc3)cc2)C1 (stereo partly drawn) | binding, competition with immobilised ligand | 1 µM | 45% |
| N[C@H]1CCN(c2nccc(-c3cnn4ncccc34)n2)C1 | binding | 1 µM | 80% |
| O=C(NCCCN1CCOCC1)c1ccc(Nc2ncc(Cl)c(-c3ccc(Cl)s3)n2)cc1 | binding, competition with immobilised ligand | 1 µM | 44% |
| Cc1cnn2ncc(-c3ccnc(N(C)C)n3)c2c1 | binding | 1 µM | 80% |
| O=C(c1ccc(Nc2nccc(-c3cc4ccccc4s3)n2)cc1)N1CCC(N2CCCC2)CC1 | binding, competition with immobilised ligand | 1 µM | 79% |
| COc1cnc(Nc2cccc(S(N)(=O)=O)c2)nc1N1CCN(c2ccccc2)CC1 | binding, competition with immobilised ligand | 1 µM | 75% |
| CNC(=O)Nc1ccc2c(c1)CC[C@@]21OC(=O)N(CC(=O)N(Cc2ccc(F)cc2)[C@@H](C)C(F)(F)F)C1=O | cell-free assay, competition with immobilised ligand | 1 µM | 93% |
| F[C@@H]1CCN(c2nccc(-c3cnn4ncccc34)n2)C1 | binding | 1 µM | 100% |
| CC(C)(O)c1cncc(-c2nc3ccc(F)cc3n2C2CC2)c1 | cell-free assay, competition with immobilised ligand | 1 µM | 100% |
| Nc1ncc2c(n1)-c1c([nH]c3ccc(C#CC4CC4)cc13)CCCC2 | binding, competition with immobilised ligand | 1 µM | 42% |
| COc1cnc(Nc2cccc(S(N)(=O)=O)c2)nc1N1CCN(c2ccccc2)C(=O)C1 | binding, competition with immobilised ligand | 1 µM | 76% |
| O=C(c1ccc(Nc2ncc(Cl)c(-c3cc4ccccc4s3)n2)cc1)N1CCC(N2CCCC2)CC1 | binding, competition with immobilised ligand | 1 µM | 73% |
| C=CC(=O)N1CCC(C(=O)NCC(=O)N2CCN(c3nc(-c4cnc(N)nc4C(F)F)nc(N4CCOCC4)n3)CC2)CC1 | binding, competition with immobilised ligand | 1 µM | 87% |
| CN(CCCC(F)(F)F)c1nccc(-c2cnn3ncccc23)n1 | binding | 1 µM | 100% |
| CCC(=N\O)/C(C)=C/c1ccc(F)cc1 | cell-free assay, competition with immobilised ligand | 1 µM | 93% |
